# Data published in ChEMBL document CHEMBL4414600, “Discovery of a Furanopyrimidine-Based Epidermal Growth Factor Receptor Inhibitor (DBPR112) as a Clinical Candidate for the Treatment of Non-Small Cell Lung Cancer” (J Med Chem, 2019).
# pIC50: −log10 of the molar value. Active and inactive are the calls of the source. The calls are words filed in the database; no cut-off is given here.
# What was measured:
# NCI-H1975 [1] = experiment: Cytotoxicity in human NCI-H1975 cells assessed as reduction in cell viability incubated for 96 hrs by MTS method; type: functional
# [2] = biological target: Epidermal growth factor receptor (Homo sapiens, UniProt P00533, D770-N771INSNPG); experiment: Inhibition of GST-tagged human EGFR D770_N771insNPG mutant using poly(Glu, Tyr) 4:1 substrate incubated for 120 mins by kinase-Glo plus luminescent kinase assay
# Chain of Epidermal growth factor receptor (Homo sapiens, UniProt P00533, D770-N771INSNPG) (P00533 whole entry, looked up, stated change not applied): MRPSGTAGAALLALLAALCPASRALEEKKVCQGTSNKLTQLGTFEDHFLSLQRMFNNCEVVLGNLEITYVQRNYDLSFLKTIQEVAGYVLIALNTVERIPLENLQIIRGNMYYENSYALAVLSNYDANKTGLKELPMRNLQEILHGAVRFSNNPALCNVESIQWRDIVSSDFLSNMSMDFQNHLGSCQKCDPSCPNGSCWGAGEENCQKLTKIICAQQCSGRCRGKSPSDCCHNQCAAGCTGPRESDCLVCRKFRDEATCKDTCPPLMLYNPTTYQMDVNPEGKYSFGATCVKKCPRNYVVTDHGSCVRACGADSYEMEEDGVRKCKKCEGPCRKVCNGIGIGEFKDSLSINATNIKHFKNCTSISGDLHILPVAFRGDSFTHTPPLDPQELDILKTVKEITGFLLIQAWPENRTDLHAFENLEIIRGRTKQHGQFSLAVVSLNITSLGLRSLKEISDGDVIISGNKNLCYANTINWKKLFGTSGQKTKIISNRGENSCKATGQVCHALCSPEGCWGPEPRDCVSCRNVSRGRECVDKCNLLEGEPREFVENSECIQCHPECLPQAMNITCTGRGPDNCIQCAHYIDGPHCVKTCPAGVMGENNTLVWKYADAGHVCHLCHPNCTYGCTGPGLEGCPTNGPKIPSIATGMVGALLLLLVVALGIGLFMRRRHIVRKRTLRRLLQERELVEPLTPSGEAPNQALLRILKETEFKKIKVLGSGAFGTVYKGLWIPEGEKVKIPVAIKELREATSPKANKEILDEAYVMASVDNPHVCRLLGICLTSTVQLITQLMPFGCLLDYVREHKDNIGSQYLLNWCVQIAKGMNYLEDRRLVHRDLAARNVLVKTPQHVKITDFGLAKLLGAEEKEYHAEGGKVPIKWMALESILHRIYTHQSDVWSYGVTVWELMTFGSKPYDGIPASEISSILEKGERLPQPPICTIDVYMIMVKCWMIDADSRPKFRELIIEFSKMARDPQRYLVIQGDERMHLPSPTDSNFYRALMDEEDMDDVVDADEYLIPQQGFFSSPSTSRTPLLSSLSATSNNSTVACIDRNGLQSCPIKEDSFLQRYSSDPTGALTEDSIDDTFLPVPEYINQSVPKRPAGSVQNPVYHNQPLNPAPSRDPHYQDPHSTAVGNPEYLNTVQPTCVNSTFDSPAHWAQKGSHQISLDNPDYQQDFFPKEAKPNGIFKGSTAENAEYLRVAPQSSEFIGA
# [3] = Inhibition of GST-tagged human HER2 V777_G778insCG mutant mutant using poly(Glu, Tyr) 4:1 substrate incubated for 120 mins by kinase-Glo plus luminescent kinase assay
# [4] = Inhibition of GST-tagged human EGFR D770GY mutant using poly(Glu, Tyr) 4:1 substrate incubated for 120 mins by kinase-Glo plus luminescent kinase assay
# A-431 = experiment: Cytotoxicity in human A431 cells assessed as reduction in cell viability incubated for 96 hrs by MTS method; type: functional
# [5] = biological target: Epidermal growth factor receptor (Homo sapiens, UniProt P00533, A763-Y764INSFHEA); experiment: Inhibition of GST-tagged human EGFR A763_Y764insFHEA mutant using poly(Glu, Tyr) 4:1 substrate incubated for 120 mins by kinase-Glo plus luminescent kinase assay
# Chain of Epidermal growth factor receptor (Homo sapiens, UniProt P00533, A763-Y764INSFHEA) (P00533 whole entry, looked up, stated change not applied): as above
# [6] = biological target: Epidermal growth factor receptor (Homo sapiens, UniProt P00533, L858R/T790M)
# Chain of Epidermal growth factor receptor (Homo sapiens, UniProt P00533, L858R/T790M) (P00533 25-1210 T790M/L858R limits assumed): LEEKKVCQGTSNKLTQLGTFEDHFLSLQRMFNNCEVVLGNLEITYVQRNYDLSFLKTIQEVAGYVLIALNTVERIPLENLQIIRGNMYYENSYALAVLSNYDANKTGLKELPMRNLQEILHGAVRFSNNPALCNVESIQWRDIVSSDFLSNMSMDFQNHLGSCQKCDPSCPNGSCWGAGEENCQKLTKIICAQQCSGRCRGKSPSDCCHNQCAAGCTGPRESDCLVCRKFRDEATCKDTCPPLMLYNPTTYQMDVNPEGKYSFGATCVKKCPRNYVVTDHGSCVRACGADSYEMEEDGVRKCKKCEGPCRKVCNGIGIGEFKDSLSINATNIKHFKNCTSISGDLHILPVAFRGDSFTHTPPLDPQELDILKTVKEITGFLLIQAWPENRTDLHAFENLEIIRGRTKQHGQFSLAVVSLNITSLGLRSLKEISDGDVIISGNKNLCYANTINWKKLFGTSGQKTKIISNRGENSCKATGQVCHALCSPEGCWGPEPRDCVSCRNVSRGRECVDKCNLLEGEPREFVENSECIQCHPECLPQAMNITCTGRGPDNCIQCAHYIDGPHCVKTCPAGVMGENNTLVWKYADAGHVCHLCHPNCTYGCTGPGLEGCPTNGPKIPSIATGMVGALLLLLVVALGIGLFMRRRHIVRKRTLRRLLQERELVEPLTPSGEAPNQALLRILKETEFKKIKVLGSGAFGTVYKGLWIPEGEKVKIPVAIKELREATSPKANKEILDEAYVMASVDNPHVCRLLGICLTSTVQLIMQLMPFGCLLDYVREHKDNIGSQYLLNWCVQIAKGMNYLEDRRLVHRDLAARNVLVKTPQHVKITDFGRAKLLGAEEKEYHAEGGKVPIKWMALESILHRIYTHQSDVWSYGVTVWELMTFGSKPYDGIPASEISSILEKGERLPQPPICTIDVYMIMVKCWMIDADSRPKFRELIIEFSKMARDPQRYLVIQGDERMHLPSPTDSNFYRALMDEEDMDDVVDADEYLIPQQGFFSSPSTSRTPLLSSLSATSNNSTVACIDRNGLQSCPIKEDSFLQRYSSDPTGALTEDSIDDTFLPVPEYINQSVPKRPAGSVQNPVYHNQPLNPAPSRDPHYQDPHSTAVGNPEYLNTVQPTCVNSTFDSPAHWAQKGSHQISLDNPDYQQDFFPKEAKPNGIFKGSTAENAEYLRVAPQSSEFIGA
# [7] = biological target: Epidermal growth factor receptor (Homo sapiens, UniProt P00533)
# Chain of Epidermal growth factor receptor (Homo sapiens, UniProt P00533) (P00533 whole entry): as the sequence (P00533 whole entry, looked up, stated change not applied) above
# HCC827 [8] = experiment: Cytotoxicity in human HCC827 cells assessed as reduction in cell viability incubated for 96 hrs by MTS method; type: functional
# [9] = AUC (0 to infinity) in rat at 20 mg/kg, po; type: ADME, organism-based; parameters: dose 20 mg/kg, route oral, time infinity; settings: in vivo
# Method in brief: (§1)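 Rat pharmacokinetics: single IV injection at 5 mg/kg or oral dosing at 20 mg/kg (23.6 mg/kg oral for one compound). Plasma parameters t1/2, CL, Vss, AUC(0-inf), Cmax, Tmax and oral bioavailability F were derived from the concentration–time profiles.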
# [10] = AUC (0 to infinity) in rat at 5 mg/kg, iv; type: ADME, organism-based; parameters: dose 5 mg/kg, time infinity, route intravenous; settings: in vivo
# [11] = Toxicity in nude BALB/c mouse xenografted with human NCI-H1975 cells assessed as induction of body weight loss at 15 mg/kg, po QD for 15 days relative to control; type: organism-based; settings: in vivo, 360 h
# Method in brief: (§2)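 H1975 cells were grown in RPMI1640 with 10% heat-inactivated FBS at 37 °C, 5% CO2, and passaged by trypsin-EDTA. 5x10^6 cells in 0.1 ml PBS were injected subcutaneously at the right flank of BALB/c nude mice. Oral QD dosing for 15 days began at a mean tumor size of 147 mm³, n = 5 per group.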
# [12] = Toxicity in athymic NU-Fox1nu nude mouse xenografted with human HCC827 cells assessed as induction of body weight loss at 20 mg/kg, po dosed via gavage for 5 days/week for 2 consecutive weeks; type: organism-based; settings: in vivo, 120 h
# Method in brief: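 Male athymic NU-Fox1nu nude mice, 6–8 weeks old, were inoculated subcutaneously at the left flank with 5x10^6 HCC827 (exon 19 Del E746_A750) cells. Oral gavage began at a mean tumor size of about 500 mm³, in 1% methylcellulose/0.5% Tween 80/98.5% water, once daily on days 1-5 and 8-12. Tumor volume (V = 0.5 a × b², caliper) and body weight were tracked.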
# [13] = Oral bioavailability in rat at 20 mg/kg; type: ADME, organism-based; settings: in vivo; method in brief: as §1
# [14] = Half life in rat at 20 mg/kg, po; type: ADME, organism-based; settings: in vivo; method in brief: as §1
# [15] = Clearance in rat at 5 mg/kg, iv; type: ADME, organism-based; settings: in vivo
# [16] = Toxicity in ICR mouse assessed as induction of fur loss in nose and abdomen area at 100 mg/kg, po QD for 2 weeks; type: organism-based; settings: in vivo, 336 h
# NCI-H1975 [17] = experiment: Antitumor activity against human NCI-H1975 cells xenografted in nude BALB/c mouse assessed as inhibition of tumor growth at 15 mg/kg, po QD for 15 days relative to control; type: functional; settings: 360 h, read-out: TGI; method in brief: as §2
# [18] = Toxicity in ICR mouse assessed as induction of skin rash at 100 mg/kg, po QD for 2 weeks; type: organism-based; settings: in vivo, 336 h
# [19] = Tmax in rat at 20 mg/kg, po; type: ADME, organism-based; settings: in vivo; method in brief: as §1
# [20] = Toxicity in nude BALB/c mouse xenografted with human NCI-H1975 cells assessed as drug tolerability at 15 mg/kg, po QD for 15 days relative to control; type: organism-based; settings: in vivo, 360 h; method in brief: as §2
# HCC827 [21] = settings: Homo sapiens
# [22] = Cmax in rat at 20 mg/kg, po; type: ADME, organism-based; parameters: dose 20 mg/kg, route oral; settings: in vivo; method in brief: as §1
# [23] = Half life in rat at 5 mg/kg, iv; type: ADME, organism-based; settings: in vivo
# [24] = Volume of distribution at steady state in rat at 5 mg/kg, iv; type: ADME, organism-based; settings: in vivo, read-out: Vdss
Compound,pIC50 [6],pIC50 [7],"CC50 (NCI-H1975 [1]; Homo sapiens, NCI-H1975, 96 h)","CC50 (HCC827 [8]; Homo sapiens, HCC827, 96 h)",also measured
O=C(O)/C=C/C(=O)Nc1cccc(-c2c(-c3ccccc3)oc3ncnc(N[C@H](CO)c4ccccc4)c23)c1,< 5.00,5.51,> 20000 nM,4120 nM,
O=C(/C=C/c1ccccc1)Nc1cccc(-c2c(-c3ccccc3)oc3ncnc(N[C@H](CO)c4ccccc4)c23)c1,< 5.00,5.30,> 20000 nM,1780 nM,
CN(C)C/C=C/C(=O)Nc1cccc(-c2c(-c3ccccc3)oc3ncnc(N[C@@H](CO)c4ccccc4)c23)c1,,,,,CC50 (HCC827 [8]): 1050 nM
C=CS(=O)(=O)Nc1cccc(-c2c(-c3ccccc3)oc3ncnc(N[C@H](CO)c4ccccc4)c23)c1,5.61,5.43,7240 nM,2710 nM,
CC(C)C/C=C/C(=O)Nc1cccc(-c2c(-c3ccccc3)oc3ncnc(N[C@H](CO)c4ccccc4)c23)c1,< 5.00,< 5.00,> 20000 nM,679 nM,
C=CC(=O)N1CCC(Oc2cc3c(Nc4ccc(Cl)c(Cl)c4F)ncnc3cc2OC)CC1 [POZIOTINIB],,,,,"pIC50 [3]: 9.69; pIC50 [4]: 10.09; CC50 (A-431; Homo sapiens, A-431, 96 h): 31 nM"
C=CC(=O)Nc1cc(Nc2nccc(-c3cn(C)c4ccccc34)n2)c(OC)cc1N(C)CCN(C)C [OSIMERTINIB],,,,,pIC50 [3]: 8.48; pIC50 [4]: 9.07; CC50 (A-431): […]
C/C=C/C(=O)Nc1cccc(-c2c(-c3ccccc3)oc3ncnc(N[C@H](CO)c4ccccc4)c23)c1,< 5.00,6.62,13200 nM,307 nM,
CCN(C/C=C/C(=O)Nc1cccc(-c2c(-c3ccccc3)oc3ncnc(N[C@H](CO)c4ccccc4)c23)c1)CCO,6.93,7.89,2410 nM,19 nM,
CCN(CC)C/C=C/C(=O)Nc1cccc(-c2c(-c3ccccc3)oc3ncnc(N[C@H](CO)c4ccccc4)c23)c1,6.88,7.85,2480 nM,62 nM,
CC#CC(=O)Nc1cccc(-c2c(-c3ccccc3)oc3ncnc(N[C@H](CO)c4ccccc4)c23)c1,5.20,7.19,6740 nM,182 nM,
CCOC(=O)/C=C/C(=O)Nc1cccc(-c2c(-c3ccccc3)oc3ncnc(N[C@H](CO)c4ccccc4)c23)c1,,,7010 nM,516 nM,
OC[C@@H](Nc1ncnc2oc(-c3ccccc3)c(-c3ccccc3)c12)c1ccccc1,< 5.00,,,518 nM,
C=CC(=O)Nc1cccc(-c2c(-c3ccccc3)oc3ncnc(N[C@@H](CO)c4ccccc4)c23)c1,,,,,CC50 (NCI-H1975 [1]): 13400 nM; CC50 (HCC827 [8]): 840 nM
CN(C)C/C=C/C(=O)Nc1cc2c(Nc3ccc(F)c(Cl)c3)ncnc2cc1O[C@H]1CCOC1 [AFATINIB],,,224 nM,14 nM,AUC(0-inf) [9]: 676 ng·h/mL; AUC(0-inf) [10]: 1060 ng·h/mL; Activity [11]: Non-Toxic; Activity [12]: 5%; bioavailability [13]: 15.9%; half-life [14]: 6 h; clearance [15]: 79.2 mL/min/kg; Activity [16]: Toxic; inhibition in vivo at 15 mg/kg (NCI-H1975 [17]): 65%; Activity [18]: Toxic; Tmax [19]: 4.2 h; Activity [20]: Non-Toxic; TGI (HCC827 [21]): Active; Cmax [22]: 75.2 ng/mL; half-life [23]: 5.7 h; Vd [24]: 28.7 L/kg
C=CC(=O)Nc1cccc(-c2c(-c3ccccc3)oc3ncnc(N[C@H](C)c4ccccc4)c23)c1,6.30,6.93,4300 nM,58 nM,"pIC50 [2]: 8.83; pIC50 [3]: 8.09; pIC50 [4]: 9.19; CC50 (A-431; Homo sapiens, A-431, 96 h): 449 nM; pIC50 [5]: 9.67"
C=CC(=O)Nc1cccc(-c2c(-c3ccccc3OC)oc3ncnc(N[C@H](CO)c4ccccc4)c23)c1,,,4080 nM,34 nM,"pIC50 [3]: 8.28; pIC50 [4]: 9.53; CC50 (A-431; Homo sapiens, A-431, 96 h): > 8010 nM"
C=CC(=O)Nc1cccc(-c2c(-c3ccccc3)oc3ncnc(N[C@H](CO)c4ccccc4)c23)c1,,,,,CC50 (NCI-H1975 [1]): 1260 nM; AUC(0-inf) [9]: 303 ng·h/mL; AUC(0-inf) [10]: 1100 ng·h/mL; bioavailability [13]: 5.5%; half-life [14]: 0.9 h; clearance [15]: 76.5 mL/min/kg; CC50 (HCC827 [8]): 24 nM; Tmax [19]: 1.2 h; Cmax [22]: 193 ng/mL; half-life [23]: 0.5 h; Vd [24]: 2.3 L/kg
O=C(/C=C/CN1CCOCC1)Nc1cccc(-c2c(-c3ccccc3)oc3ncnc(N[C@H](CO)c4ccccc4)c23)c1,6.55,7.72,2830 nM,17 nM,

# The next lines start with results.
pIC50 [6],pIC50 [7],Compound,"CC50 (NCI-H1975 [1]; Homo sapiens, NCI-H1975, 96 h)","CC50 (HCC827 [8]; Homo sapiens, HCC827, 96 h)",also measured
6.19,6.87,C=CC(=O)Nc1cccc(-c2c(-c3ccccc3)sc3ncnc(N[C@H](CO)c4ccccc4)c23)c1,10700 nM,146 nM,"pIC50 [2]: 7.75; pIC50 [3]: 6.43; pIC50 [4]: 8.32; CC50 (A-431; Homo sapiens, A-431, 96 h): > 20000 nM; pIC50 [5]: 8.94"
5.88,7.21,C=CC(=O)Nc1cccc(-c2c(C)oc3ncnc(N[C@H](CO)c4ccccc4)c23)c1,> 20000 nM,46 nM,
5.90,6.97,C=CC(=O)Nc1cccc(-c2c(C)sc3ncnc(N[C@H](CO)c4ccccc4)c23)c1,12600 nM,35 nM,
< 5.00,6.80,C=CC(=O)Nc1cccc(-c2coc3ncnc(N[C@H](CO)c4ccccc4)c23)c1,> 20000 nM,744 nM,
5.64,7.09,C=CC(=O)Nc1cccc(-c2csc3ncnc(N[C@H](CO)c4ccccc4)c23)c1,> 20000 nM,56 nM,
5.97,7.09,C=CC(=O)Nc1cccc(-c2c(Cl)sc3ncnc(N[C@H](CO)c4ccccc4)c23)c1,8660 nM,51 nM,
5.33,6.38,C=CC(=O)Nc1cccc(-c2noc3ncnc(N[C@H](CO)c4ccccc4)c23)c1,> 20000 nM,105 nM,
